According to ChEMBL document CHEMBL1149419, “Peptide-mediated cell transport of water soluble porphyrin conjugates” (J Med Chem, 2006):
*1 amine or outer side, *2 acyl side, *3 side chain or, on linkers, in order; H or OH if unused. Where a SMILES comes first, the peptide text is derived from it. [ ]: non-standard residue; d: D form. The star is where a group is joined. X1 = O=C(COCC(=O)*)Nc1ccc(-c2c3nc(c(-c4ccccc4)c4ccc([nH]4)c(-c4ccccc4)c4nc(c(-c5ccccc5)c5ccc2[nH]5)C=C4)C=C3)cc1; NH(CH2CH2O)6CH2CO = O=C(COCCOCCOCCOCCOCCOCCN[*:1])[*:2]

Columns and labels:
HEp-2 [1] = test: Phototoxicity against human HEp2 cells at 10 uM; assay type: cell-based
In short: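 HEp2 cells seeded and attached 36-48 h, then loaded overnight with conjugate at 0, 0.625, 1.25, 2.5, 5 and 10 µM. Medium was swapped for medium with 50 mM HEPES pH 7.4. Cells were irradiated on ice for 10 min with a 100 W halogen lamp through a 610 nm long-pass filter and a water IR filter, about 0.5 J/cm2. After overnight incubation, viability was read by Cell Titer Blue.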

HEp-2 [2] = test: Cellular uptake in human HEp2 cells at 10 uM; assay type: ADME, cell-based; details: hep-2, 10 µM
In short: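 HEp2 cells seeded at 10 000 per well and grown overnight, then exposed to 10 µM conjugate (diluted into medium from 10 mM water stocks) for 0, 1, 2, 4, 8 and 24 h. After PBS wash, cells lysed in 0.25% Triton X-100/PBS. Conjugate quantified by fluorescence at 410/650 nm (ex/em), and cell number by CyQuant.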

HEp-2 [3] = test: Dark cytotoxicity against human HEp2 cells at 100 uM; assay type: functional, cell-based
In short: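 HEp2 cells seeded at 10 000 per well and allowed 36-48 h to attach. They were given increasing conjugate concentrations up to 100 µM and incubated overnight without light. Viability was read with Cell Titer Blue fluorescence at 520/584 nm and normalized to untreated cells (100%) and 0.2% saponin-treated cells (0%).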

[4] = Homo sapiens, HEp-2, read-out: IC50

NCCCC[C@H](NC(=O)[C@H](CCCN=C(N)N)NC(=O)CNC(=O)COCCOCCOCCOCCOCCOCCNC(=O)COCC(=O)Nc1ccc(-c2c3nc(c(-c4ccccc4)c4ccc([nH]4)c(-c4ccccc4)c4nc(c(-c5ccccc5)c5ccc2[nH]5)C=C4)C=C3)cc1)C(=O)N[C@@H](CCCCN)C(=O)N[C@@H](CCCN=C(N)N)C(=O)N[C@@H](CCCN=C(N)N)C(=O)N[C@@H](CCC(N)=O)C(=O)N[C@@H](CCCN=C(N)N)C(=O)N[C@@H](CCCN=C(N)N)C(=O)N[C@@H](CCCN=C(N)N)C(=O)N1CCC[C@H]1C(=O)N1CCC[C@H]1C(=O)N[C@@H](CCC(N)=O)C(N)=O
IC50 (HEp-2 [1]; hep-2): Active
Activity (HEp-2 [2]): Active
IC50 (HEp-2 [3]; [4]): 30 µM

N=C(N)NCCC[C@H](NC(=O)CNC(=O)COCCOCCOCCOCCOCCOCCNC(=O)COCC(=O)Nc1ccc(-c2c3nc(c(-c4ccccc4)c4ccc([nH]4)c(-c4ccccc4)c4nc(c(-c5ccccc5)c5ccc2[nH]5)C=C4)C=C3)cc1)C(=O)N[C@@H](CCCN=C(N)N)C(=O)N[C@@H](CCCN=C(N)N)C(=O)N[C@@H](CCCN=C(N)N)C(=O)N[C@@H](CCCN=C(N)N)C(=O)N[C@@H](CCCNC(=N)N)C(=O)N[C@@H](CCCNC(=N)N)C(=O)N[C@@H](CCCN=C(N)N)C(=O)O
IC50 (HEp-2 [1]; hep-2): Active
Activity (HEp-2 [2]): Active
IC50 (HEp-2 [3]; [4]): 75 µM

NCCCC[C@H](NC(=O)[C@H](CCCN=C(N)N)NC(=O)CNC(=O)COCC(=O)NCCOCCOCCOCCOCCOCCOCCOCCNC(=O)COc1ccc(-c2c3nc(c(-c4ccc(OCC(=O)O)cc4)c4ccc([nH]4)c(-c4ccc(OCC(=O)O)cc4)c4nc(c(-c5ccc(OCC(=O)O)cc5)c5ccc2[nH]5)C=C4)C=C3)cc1)C(=O)N[C@@H](CCCCN)C(=O)N[C@@H](CCCN=C(N)N)C(=O)N[C@@H](CCCN=C(N)N)C(=O)N[C@@H](CCC(N)=O)C(=O)N[C@@H](CCCN=C(N)N)C(=O)N[C@@H](CCCN=C(N)N)C(=O)N[C@@H](CCCN=C(N)N)C(=O)N1CCC[C@H]1C(=O)N1CCC[C@H]1C(=O)N[C@@H](CCC(N)=O)C(N)=O
IC50 (HEp-2 [1]; hep-2): Not Active
Activity (HEp-2 [2]): Active
IC50 (HEp-2 [3]; hep-2): Not Active

CC(C)[C@H](NC(=O)[C@H](CCCCN)NC(=O)[C@H](CCCN=C(N)N)NC(=O)[C@H](CCCCN)NC(=O)[C@H](CCCCN)NC(=O)[C@H](CCCCN)NC(=O)[C@@H]1CCCN1C(=O)CNC(=O)COCC(=O)NCCOCCOCCOCCOCCOCCOCCOCCNC(=O)COc1ccc(-c2c3nc(c(-c4ccc(OCC(=O)O)cc4)c4ccc([nH]4)c(-c4ccc(OCC(=O)O)cc4)c4nc(c(-c5ccc(OCC(=O)O)cc5)c5ccc2[nH]5)C=C4)C=C3)cc1)C(N)=O
IC50 (HEp-2 [1]; hep-2): Not Active
Activity (HEp-2 [2]): Active
IC50 (HEp-2 [3]; hep-2): Not Active

CC(C)[C@H](NC(=O)[C@H](CCCCN)NC(=O)[C@H](CCCN=C(N)N)NC(=O)[C@H](CCCCN)NC(=O)[C@H](CCCCN)NC(=O)[C@H](CCCCN)NC(=O)[C@@H]1CCCN1C(=O)CNC(=O)COCCOCCOCCOCCOCCOCCNC(=O)COCC(=O)Nc1ccc(-c2c3nc(c(-c4ccccc4)c4ccc([nH]4)c(-c4ccccc4)c4nc(c(-c5ccccc5)c5ccc2[nH]5)C=C4)C=C3)cc1)C(N)=O (X1-[NH(CH2CH2O)6CH2CO]GPKKKRKV-NH2)
IC50 (HEp-2 [1]; Homo sapiens, HEp-2, light or radiation study, read-out: IC50): 1.5 µM
Activity (HEp-2 [2]): Active
IC50 (HEp-2 [3]; [4]): 90 µM
